Test results published in ChEMBL document CHEMBL3808283, “Biological Characterization and in Vivo Assessment of the Activity of a New Synthetic Macrocyclic Antifungal Compound” (J Med Chem, 2016).
Converted amounts (≈) assume the structure as drawn. The source made the active and inactive calls. The calls are words filed in the database; no cut-off is given here.

How the values were obtained:
Candida albicans [1] = experiment: Upregulation of IFU5 gene expression in Candida albicans SC5314 at 3 uM after 45 mins by microarray method relative to control; assay type: functional
Summary of the method: (§1)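 Log-phase C. albicans SC5314 in liquid YEPD exposed to 3 µM final for 15 or 45 min; untreated controls taken at the same time points. Three biological replicates. RNA extracted by glass-bead/phenol-chloroform method and integrity checked. One-color Cy3-labeled cRNA (600 ng) hybridized 17 h at 65 °C to 8 × 15K arrays. Expression expressed as fold change versus control.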

Candida albicans [2] = experiment: Upregulation of CDR1 gene expression in Candida albicans SC5314 at 3 uM after 15 to 45 mins by qRT-PCR method; assay type: functional, organism-based
Summary of the method: (§2)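 Log-phase C. albicans treated at 3 µM. RNA extracted with glass-bead disruption, then DNase-treated (10 µg per preparation). Target gene CT values were normalized to an endogenous reference. Fold change calculated as mean normalized expression of samples relative to a selected control.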

Candida albicans [3] = experiment: Upregulation of CDR2 gene expression in Candida albicans SC5314 at 3 uM after 15 to 45 mins by qRT-PCR method; assay type: functional, organism-based; summary of the method: as §2
Candida albicans [4] = experiment: Antifungal activity against fluconazole-susceptible Candida albicans ATCC 90028 in immunocompetent Balb/c mouse candidiasis model assessed as reduction in CFU count in kidney at 20 to 40 mg/kg/day, ip regime measured on day 7 post infection; assay type: functional, organism-based
Summary of the method: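 Immunocompetent BALB/c mice, 10 per strain group, injected in the lateral tail vein with 7 × 10^4 CFU of C. albicans in 200 µL sterile saline. Compound given ip daily, 100 µL of 0.1 mg/mL in DMSO/PEG 400 2:1; fluconazole control ip at 8 mg/kg/day. On day 7, spleen and kidneys were excised, weighed and homogenized in saline, then plated on YPD agar for 2 days at 30 °C. Read-out CFU/g; Wilcoxon rank-sum test, P<0.05.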

Candida albicans [5] = experiment: Antifungal activity against azole-resistant Candida albicans isolate DSY296 in immunocompetent Balb/c mouse candidiasis model assessed as reduction in CFU count in kidney at 40 mg/kg/day, ip regime measured on day 7 post infection; assay type: functional, organism-based
Summary of the method: (§3)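 Immunocompetent BALB/c mice, 10 per strain group, received 7 × 10^4 CFU of C. albicans in 200 µL saline via the lateral vein. Drug was given i.p. daily at 40 mg/kg/day as a 0.1 mg/mL solution in DMSO/PEG 400 (2:1), 100 µL per dose. On day 7, spleen and kidneys were weighed, homogenized, and plated on YPD agar (2 days, 30 °C) for CFU/g. Analysis used Wilcoxon rank-sum, P<0.05.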

Candida albicans [6] = experiment: Antifungal activity against azole-resistant Candida albicans isolate DSY296 in immunocompetent Balb/c mouse candidiasis model assessed as reduction in CFU count in spleen at 40 mg/kg/day, ip regime measured on day 7 post infection; assay type: functional, organism-based; summary of the method: as §3
Candida albicans [7] = experiment: Antifungal activity against Candida albicans ATCC 60193 up to 96 hrs by broth dilution assay; assay type: functional
Candida albicans [8] = experiment: Antifungal activity against Candida albicans 4T up to 96 hrs by broth dilution assay; assay type: functional, organism-based
Candida albicans [9] = experiment: Antifungal activity against Candida albicans 53T up to 96 hrs by broth dilution assay; assay type: functional, organism-based
Candida albicans [10] = experiment: Upregulation of PDR16 gene expression in Candida albicans SC5314 at 3 uM after 15 mins by microarray method relative to control; assay type: functional; summary of the method: as §1
Candida albicans [11] = experiment: Upregulation of orf19.7336 gene expression in Candida albicans SC5314 at 3 uM after 15 mins by microarray method relative to control; assay type: functional
Summary of the method: (§4)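 Log-phase cultures in liquid YEPD were exposed to 3 µM compound (final) for 15 or 45 min, with untreated controls sampled at the same times, in three biological replicates. Total RNA was extracted by glass-bead/phenol-chloroform disruption and integrity-checked. One-color Cy3-labelled cRNA (600 ng) was hybridized for 17 h at 65 °C to 8 × 15K arrays, and fold change was taken versus control.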

Candida albicans [12] = experiment: Upregulation of orf19.4907 gene expression in Candida albicans SC5314 at 3 uM after 45 mins by microarray method relative to control; assay type: functional; summary of the method: as §4
Candida albicans [13] = experiment: Upregulation of RTA2 gene expression in Candida albicans SC5314 at 3 uM after 45 mins by microarray method relative to control; assay type: functional; summary of the method: as §1
Candida albicans [14] = experiment: Upregulation of ERG2 gene expression in Candida albicans SC5314 at 3 uM after 45 mins by microarray method relative to control; assay type: functional; summary of the method: as §1
Candida albicans [15] = experiment: Upregulation of orf19.3089 gene expression in Candida albicans SC5314 at 3 uM after 45 mins by microarray method relative to control; assay type: functional; summary of the method: as §4
Candida albicans [16] = experiment: Upregulation of orf19.6873.1 gene expression in Candida albicans SC5314 at 3 uM after 45 mins by microarray method relative to control; assay type: functional; summary of the method: as §4
Candida albicans [17] = experiment: Antifungal activity against Candida albicans 53T measured at 24 hrs by broth dilution assay; assay type: functional
Summary of the method: (§5)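 EUCAST broth microdilution, including the update for non-fermenting yeasts (Cryptococcus, Geotrichum), on clinical and reference yeast isolates. Incubated at 37 °C and read at 24, 48 and 72 h. MIC taken as the lowest concentration with no visible growth. For Cryptococcus and Geotrichum, MICs were read only once growth was visible in the control row.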

Pichia kudriavzevii [18] = experiment: Antifungal activity against Candida krusei ATCC 14243 measured at 48 hrs by broth dilution assay; assay type: functional; details: ATCC 14243, 48 h; summary of the method: as §5
Pichia kudriavzevii [19] = experiment: Antifungal activity against Candida krusei 193T measured at 24 hrs by broth dilution assay; assay type: functional; summary of the method: as §5
Pichia kudriavzevii [20] = experiment: Antifungal activity against Candida krusei 193T measured at 48 hrs by broth dilution assay; assay type: functional; summary of the method: as §5
Pichia kudriavzevii [21] = experiment: Antifungal activity against Candida krusei 193T measured at 72 hrs by broth dilution assay; assay type: functional; summary of the method: as §5
Candida parapsilosis [22] = experiment: Antifungal activity against Candida parapsilosis ATCC 34136 measured at 24 hrs by broth dilution assay; assay type: functional; details: Lodderomyces parapsilosis, ATCC 34136, 24 h; summary of the method: as §5
Candida parapsilosis [23] = experiment: Antifungal activity against Candida parapsilosis 81E measured at 72 hrs by broth dilution assay; assay type: functional; details: Lodderomyces parapsilosis; summary of the method: as §5
Candida tropicalis = experiment: Antifungal activity against Candida tropicalis 86E measured at 24 hrs by broth dilution assay; assay type: functional; summary of the method: as §5
Cryptococcus neoformans [24] = experiment: Antifungal activity against Cryptococcus neoformans measured at 24 hrs by broth dilution assay; assay type: functional, organism-based; summary of the method: as §5
Cryptococcus neoformans [25] = experiment: Antifungal activity against Cryptococcus neoformans measured at 48 hrs by broth dilution assay; assay type: functional, organism-based; summary of the method: as §5
[26] = Antifungal activity against Geotrichum silvicola measured at 72 hrs by broth dilution assay; assay type: functional; summary of the method: as §5
Magnusiomyces capitatus = experiment: Fungicidal activity against Geotrichum capitatum at 40 uM measured at 48 hrs by time kill assay; assay type: functional
Summary of the method: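 EUCAST broth microdilution at 37 °C. From wells at MIC, 2×, 4× and 8× MIC, 10 µL aliquots were taken, serially 10-fold diluted in saline and plated on Sabouraud dextrose agar. Plates were incubated at 37 °C for 24/48 h, and 48 h for Cryptococcus and Geotrichum. Done in duplicate, detection limit 10 CFU/mL. A drop of at least 3 Log10 CFU/mL from the initial inoculum in 24 h counts as fungicidal; a smaller drop counts as fungistatic.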

With `C/C=C/CNC(=N)NCCCCCCCCN1CCCCCCCCNC(=N)NC1=O` the “fold change (FC)” value (Candida albicans [1]) was 2.58, the Activity (Candida albicans [2]) was “Active” and the Activity (Candida albicans [3]) was “Active”. The Activity (Candida albicans [4]) was “Active”, the Activity (Candida albicans [5]) was “Active” and the Activity (Candida albicans [6]) was “Active”. The Activity (Candida albicans [7]) was “Active”, the Activity (Candida albicans [8]) was “Active” and the Activity (Candida albicans [9]) was “Active”. For the same molecule, the “fold change (FC)” value (Candida albicans [10]) was 4.43, the “fold change (FC)” value (Candida albicans [11]) was 2.8 and the “fold change (FC)” value (Candida albicans [12]) was 5.3. For the same molecule, the “fold change (FC)” value (Candida albicans [13]) was 2.93, the “fold change (FC)” value (Candida albicans [14]) was 2.83 and the “fold change (FC)” value (Candida albicans [15]) was 2.63. The “fold change (FC)” value (Candida albicans [16]) was 1.9, the MIC (Candida albicans [17]) was 5 µM (≈ 2.18 µg/mL) and the MIC (Pichia kudriavzevii [18]) was 80 µM (≈ 34.9 µg/mL). It also gave an MIC (Pichia kudriavzevii [19]) of 10 µM (≈ 4.36 µg/mL), an MIC (Pichia kudriavzevii [20]) of 80 µM (≈ 34.9 µg/mL) and an MIC (Pichia kudriavzevii [21]) of 80 µM (≈ 34.9 µg/mL). For the same molecule, the MIC (Candida parapsilosis [22]) was 10 µM (≈ 4.36 µg/mL), the MIC (Candida parapsilosis [23]) was 40 µM (≈ 17.4 µg/mL) and the MIC (Candida tropicalis) was 2.5 µM (≈ 1.09 µg/mL). For the same molecule, the Activity (Cryptococcus neoformans [24]) was “Active”, the Activity (Cryptococcus neoformans [25]) was “Active” and the MIC [26] was 10 µM (≈ 4.36 µg/mL). The Activity (Magnusiomyces capitatus) was “Active”.
